In ChEMBL document CHEMBL1121991, “4-Aroyl-1,3-dihydro-2H-imidazol-2-ones, a new class of cardiotonic agents” (1982):
Where “and” joins values, the source holds several entries; their conditions need not be identical. Equal entries are not always repeated.

Legend:
[1] = system: Canis familiaris; experiment: Pharmacological activity for heart rate +15% in anesthetized dog was determined after intravenous administration; assay type: functional, Canis lupus familiaris
Procedure, shortened: (§1)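 Anesthetized dogs; contractile force recorded by a left-ventricular Walton-Brodie strain gauge arch, heart rate from lead II EKG, plus blood pressure. Stabilized at least 30 min, then at least three iv doses given, one compound per animal, with return to basal between doses. Doses for +30% force, +15% rate and −20% BP were extrapolated from dose-response curves; geometric mean where repeated.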

[2] = system: Canis familiaris; experiment: The change in stroke volume was determined after 10 min of 0.3 ug/kg administration in the dog heart-lung preparation; assay type: functional, Canis lupus familiaris
Procedure, shortened: (§2)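 Dog heart-lung preparation from mongrel dogs of either sex, 11–19 kg, anesthetized with sodium pentobarbital 35 mg/kg iv. Strain gauge arch on the right ventricle; left atrial pressure by atrial cannula transducer; aortic flow by extracorporeal flow meter. Drug was added to the blood reservoir and measured at 10 min, n = 5–8. Change vs control by paired t test.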

[3] = system: Canis familiaris; experiment: The cardiac contractile force was determined after 1.0 mg/kg administration with 20 mg/kg pentobarbital in the dog heart-lung preparation; assay type: functional, Canis lupus familiaris
Procedure, shortened: (§3)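 Heart-lung preparation from mongrel dogs anesthetized with pentobarbital 35 mg/kg iv. Failure was induced by adding pentobarbital 20 mg/kg to the blood reservoir, then test agent 1 mg/kg was added. Force, rate, output, stroke volume, left atrial pressure and stroke work were read 10 min later. Five preparations, means ± SE, analysis of variance.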

[4] = system: Canis familiaris; experiment: The change in stroke volume was determined after 10 min of 1.0 ug/kg administration in the dog heart-lung preparation; assay type: functional, Canis lupus familiaris; procedure, shortened: as §2
[5] = system: Canis familiaris; experiment: Pharmacological activity for Blood pressure, -20% in anesthetized dog was determined after intravenous administration; assay type: functional, Canis lupus familiaris; procedure, shortened: as §1
[6] = system: Canis familiaris; experiment: The change in cardiac contractile force was determined after 10 min of 0.3 ug/kg administration in the dog heart-lung preparation; assay type: functional, Canis lupus familiaris; procedure, shortened: as §2
[7] = system: Canis familiaris; experiment: The stroke volume was determined after 1.0 mg/kg administration with 20 mg/kg pentobarbital in the dog heart-lung preparation; assay type: functional, Canis lupus familiaris; procedure, shortened: as §3
[8] = system: Canis familiaris; experiment: The change in cardiac contractile force after 10 min of 3.0 ug/kg administration in the dog heart-lung preparation; assay type: functional, Canis lupus familiaris; procedure, shortened: as §2
[9] = system: Canis familiaris; experiment: The change in left atrial pressure was determined after 10 min of 0.3 ug/kg administration in the dog heart-lung preparation; assay type: functional, Canis lupus familiaris, Cardiac atrium; procedure, shortened: as §2
[10] = system: Canis familiaris; experiment: The change in stroke volume was determined after 10 min of 3.0 ug/kg administration in the dog heart-lung preparation; assay type: functional, Canis lupus familiaris; procedure, shortened: as §2
[11] = system: Canis familiaris; experiment: Pharmacological activity for Contractile force, +30% in anesthetized dog was determined after intravenous administration; assay type: functional, Canis lupus familiaris; procedure, shortened: as §1
[12] = system: Canis familiaris; experiment: The left atrial pressure was determined after 1.0 mg/kg administration with 20 mg/kg pentobarbital in the dog heart-lung preparation; assay type: functional, Canis lupus familiaris, Cardiac atrium; procedure, shortened: as §3
[13] = system: Canis familiaris; experiment: (§4) The change in cardiac output was determined after 10 min of 3.0 ug/kg administration in the dog heart-lung preparation; assay type: functional, Canis lupus familiaris; procedure, shortened: as §2
[14] = system: Canis familiaris; experiment: The change in mean arterial blood pressure was determined after 1 mg/kg iv administration with 0.5 mg/kg, iv propranolol; assay type: functional, Canis lupus familiaris
Procedure, shortened: (§5)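 Anesthetized dogs, N = 6 per group, given test agent 1 mg/kg iv or isoproterenol 0.1 μg/kg iv, with or without propranolol 0.5 mg/kg iv pretreatment. Percent change from control was recorded for contractile force (strain gauge arch) and for mean arterial BP. Values are means ± SE, compared by Student's t test.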

[15] = system: Canis familiaris; experiment: The change in stroke volume after 10 min of 3.0 ug/kg administration in the dog heart-lung preparation; assay type: functional, Canis lupus familiaris; procedure, shortened: as §2
[16] = system: Canis familiaris; experiment: The change in left atrial pressure was determined after 10 min of 3.0 ug/kg administration in the dog heart-lung preparation; assay type: functional, Canis lupus familiaris, Cardiac atrium; procedure, shortened: as §2
[17] = system: Canis familiaris; experiment: The change in stroke volume after 10 min of 1.0 ug/kg administration in the dog heart-lung preparation; assay type: functional, Canis lupus familiaris; procedure, shortened: as §2
[18] = system: Canis familiaris; experiment: The change in cardiac contractile force after 1 mg/kg iv administration, activity is expressed as % change.; assay type: functional, Canis lupus familiaris, Heart; procedure, shortened: as §5
[19] = system: Canis familiaris; experiment: The change in cardiac contractile force after 1 mg/kg iv administration with 0.5 mg/kg, iv propranolol; assay type: functional, Canis lupus familiaris, Heart; procedure, shortened: as §5
[20] = system: Canis familiaris; experiment: The change in heart rate was determined after 10 min of 1.0 ug/kg administration in the dog heart-lung preparation; assay type: functional, Canis lupus familiaris; procedure, shortened: as §2
[21] = system: Canis familiaris; experiment: as §4; assay type: functional, Canis lupus familiaris; procedure, shortened: as §2; remark: listed apart in the source
[22] = system: Canis familiaris; experiment: Stroke work was determined after 1.0 mg/kg administration with 20 mg/kg pentobarbital in the dog heart-lung preparation; assay type: functional, Canis lupus familiaris; procedure, shortened: as §3
[23] = system: Canis familiaris; experiment: The change in cardiac contractile force was determined after 10 min of 3.0 ug/kg administration in the dog heart-lung preparation; assay type: functional, Canis lupus familiaris; procedure, shortened: as §2
[24] = system: Canis familiaris; experiment: The change in mean arterial blood pressure was determined after 1 mg/kg iv administration; assay type: functional, Canis lupus familiaris; procedure, shortened: as §5
[25] = system: Canis familiaris; experiment: The change in heart rate was determined after 10 min of 3.0 ug/kg administration in the dog heart-lung preparation; assay type: functional, Canis lupus familiaris; procedure, shortened: as §2
[26] = system: Canis familiaris; experiment: The change in left atrial pressure was determined after 10 min of 3.0 ug/kg administration in the dog heart-lung preparation.; assay type: functional, Canis lupus familiaris, Cardiac atrium; procedure, shortened: as §2
[27] = system: Canis familiaris; experiment: The change in left atrial pressure after 10 min of 0.3 ug/kg administration in the dog heart-lung preparation; assay type: functional, Canis lupus familiaris, Cardiac atrium; procedure, shortened: as §2
[28] = system: Canis familiaris; experiment: The heart rate was determined after 1.0 mg/kg administration with 20 mg/kg pentobarbital in the dog heart-lung preparation; assay type: functional, Canis lupus familiaris; procedure, shortened: as §3
[29] = system: Canis familiaris; experiment: The change in cardiac contractile force was determined after 10 min of 1.0 ug/kg administration in the dog heart-lung preparation; assay type: functional, Canis lupus familiaris; procedure, shortened: as §2
[30] = system: Canis familiaris; experiment: The cardiac output was determined after 1.0 mg/kg administration with 20 mg/kg pentobarbital in the dog heart-lung preparation; assay type: functional, Canis lupus familiaris; procedure, shortened: as §3
[31] = system: Canis familiaris; experiment: The change in heart rate was determined after 10 min of 0.3 ug/kg administration in the dog heart-lung preparation; assay type: functional, Canis lupus familiaris; procedure, shortened: as §2

COc1ccc(C(=O)c2[nH]c(O)nc2C)cc1
Equieffective dose [1]: 0.4 mg/kg
Change [2]: -0.7% and -10%
Cardiac contractile force [3]: 88 g
Change [4]: -1.1 mL
Equieffective dose [5]: 0.65 mg/kg
Change [6]: 62% and 88%
Stroke volume [7]: 7 mL
Change [8]: 179%
Change [9]: -49%
Change [10]: -1.2 mL
Equieffective dose [11]: 0.16 mg/kg
Left atrial pressure [12]: 2.6 mmHg
Change [13]: 4%
Change [14]: -33%
Change [15]: -18%
Change [16]: -43%
Change [17]: -16%
Change [18]: 127%
Change [19]: 144%
Change [20]: 35% and 23%
Change [21]: 46 mL/min
Stroke work [22]: 7.7 g
Change [23]: 129 g
Change [24]: -27%
Change [25]: 41% and 28%
Change [26]: -1.1 mmHg
Change [27]: -1.6 mmHg
Heart rate [28]: 151 beats min-1
Change [29]: 96.7% and 121%
Cardiac output [30]: 1053 mL/min
Change [31]: 22% and 14%
